# Data reported in ChEMBL document CHEMBL4706586, “Structure-activity relationships for a series of (Bis(4-fluorophenyl)methyl)sulfinylethyl-aminopiperidines and -piperidine amines at the dopamine transporter: Bioisosteric replacement of the piperazine improves metabolic stability” (Eur J Med Chem, 2020).
# How the values were obtained:
# D(4) dopamine receptor = biological target: T1, D(4) dopamine receptor (Homo sapiens, UniProt P21917); experiment: Displacement of [3H]-N-methylspiperone from human D4.4 receptor expressed in HEK293 cell membranes measured after 60 mins by microbeta scintillation counting method; parameters: species or system Membrane
# T1 sequence (P21917 whole entry): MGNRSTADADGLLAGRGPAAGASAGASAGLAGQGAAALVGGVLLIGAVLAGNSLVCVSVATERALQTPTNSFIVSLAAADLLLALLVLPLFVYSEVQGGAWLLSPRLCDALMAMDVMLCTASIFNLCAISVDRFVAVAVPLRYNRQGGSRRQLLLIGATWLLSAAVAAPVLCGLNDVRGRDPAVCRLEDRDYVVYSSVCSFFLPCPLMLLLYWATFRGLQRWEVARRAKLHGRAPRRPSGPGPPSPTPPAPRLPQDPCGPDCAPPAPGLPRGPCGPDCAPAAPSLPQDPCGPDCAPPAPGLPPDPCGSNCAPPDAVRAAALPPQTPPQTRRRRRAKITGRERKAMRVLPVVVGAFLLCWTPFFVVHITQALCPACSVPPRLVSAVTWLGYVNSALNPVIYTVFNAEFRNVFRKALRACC
# Outline: (§1)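 Membranes from HEK293 cells stably expressing human D2LR, D3R or D4.4R; 20 μg/well protein (D2LR, D3R) or 30 μg/well (D4.4R); [3H]-N-methylspiperone 0.4 nM final; half-log dilutions in 30% DMSO, triplicate; 60 min RT; nonspecific 10 μM (+)-butaclamol.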
# D(2) dopamine receptor = D(2) dopamine receptor (Homo sapiens, UniProt P14416); experiment: Displacement of [3H]-N-methylspiperone from human D2L receptor expressed in HEK293 cell membranes measured after 60 mins by microbeta scintillation counting method; parameters: species or system Membrane; outline: as §1
# D(3) dopamine receptor = D(3) dopamine receptor (Homo sapiens, UniProt P35462); experiment: Displacement of [3H]-N-methylspiperone from human D3 receptor expressed in HEK293 cell membranes measured after 60 mins by microbeta scintillation counting method; parameters: species or system Membrane; outline: as §1
# [1] = Selectivity ratio of Ki for sigma 1 receptor in guinea pig brain cortex membranes to Ki for DAT in Sprague-Dawley rat striatum membranes; assay type: cell membranes
# [2] = biological target: Sigma non-opioid intracellular receptor 1 (Cavia porcellus, UniProt Q60492); experiment: Displacement of [3H](+)-pentazocine from sigma 1 receptor in guinea pig brain cortex membranes after 120 mins by scintillation counting analysis; assay type: cell membranes, Membrane
# Outline: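 Male guinea pig cortex membranes in 10 mM Tris-HCl/0.32 M sucrose pH 7.4, 5.0 mg/well original wet weight; [3H](+)-pentazocine 3 nM final; inhibitor serial dilutions in 30% DMSO vehicle, triplicate; 120 min at RT; nonspecific with 10 μM PRE084 or (+)-pentazocine.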
# Rattus norvegicus = species: Rattus norvegicus; experiment: Selectivity ratio of Ki for SERT in Sprague-Dawley rat midbrain membranes to Ki for DAT in Sprague-Dawley rat striatum membranes
# [3] = Metabolic stability in rat liver microsomes assessed as compound remaining at 10 uM incubated for 60 mins in presence of NADPH regenerating system by LC-MS/MS analysis; assay type: ADME, Microsome; settings: 1 h
# [4] = Metabolic stability in rat liver microsomes assessed as compound remaining at 10 uM in presence of NADPH regenerating system by LC-MS/MS analysis; assay type: ADME, Microsome
# [5] = Displacement of [3H]-Nisoxetine from NET in Sprague-Dawley rat frontal cortex membrane after 180 mins by microbeta scintillation counting method; assay type: cell membranes
# [6] = Toxicity in Swiss Webster mouse assessed as stimulation of ambulatory activity by measuring total distance travelled at 1 to 30 mg/kg, ip measured every 5 mins for 2 hrs; assay type: organism-based; settings: in vivo, dose 1-30 mg/kg
# [7] = biological target: Sodium-dependent dopamine transporter (Rattus norvegicus, UniProt P23977); experiment: Displacement of [3H]WIN35428 from DAT in Sprague-Dawley rat striatal membranes incubated for 120 mins by microbeta scintillation counting method; assay type: cell membranes, Striatum, Membrane
# [8] = biological target: Sodium-dependent serotonin transporter (Rattus norvegicus, UniProt P31652); experiment: Displacement of [3H]citalopram from SERT in Sprague-Dawley rat midbrain membranes incubated for 60 mins by microbeta scintillation counting method; assay type: cell membranes, Membrane
# Chain of Sodium-dependent serotonin transporter (P31652 whole entry): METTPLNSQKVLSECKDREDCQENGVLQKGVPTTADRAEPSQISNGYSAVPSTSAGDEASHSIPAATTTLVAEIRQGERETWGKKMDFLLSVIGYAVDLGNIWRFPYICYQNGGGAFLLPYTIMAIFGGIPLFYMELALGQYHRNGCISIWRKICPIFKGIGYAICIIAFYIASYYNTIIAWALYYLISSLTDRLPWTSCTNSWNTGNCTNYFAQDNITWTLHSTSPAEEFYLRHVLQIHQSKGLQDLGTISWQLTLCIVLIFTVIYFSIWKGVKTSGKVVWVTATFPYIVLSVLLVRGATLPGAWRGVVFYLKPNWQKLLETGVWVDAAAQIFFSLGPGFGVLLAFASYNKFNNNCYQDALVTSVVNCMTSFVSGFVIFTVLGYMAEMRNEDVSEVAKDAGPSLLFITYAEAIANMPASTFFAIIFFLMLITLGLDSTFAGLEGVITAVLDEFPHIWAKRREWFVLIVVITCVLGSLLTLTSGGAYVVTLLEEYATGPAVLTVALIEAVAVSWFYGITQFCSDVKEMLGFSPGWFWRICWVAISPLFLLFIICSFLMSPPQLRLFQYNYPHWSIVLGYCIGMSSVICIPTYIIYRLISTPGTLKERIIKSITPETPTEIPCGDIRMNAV
# Chain of D(3) dopamine receptor (P35462 whole entry): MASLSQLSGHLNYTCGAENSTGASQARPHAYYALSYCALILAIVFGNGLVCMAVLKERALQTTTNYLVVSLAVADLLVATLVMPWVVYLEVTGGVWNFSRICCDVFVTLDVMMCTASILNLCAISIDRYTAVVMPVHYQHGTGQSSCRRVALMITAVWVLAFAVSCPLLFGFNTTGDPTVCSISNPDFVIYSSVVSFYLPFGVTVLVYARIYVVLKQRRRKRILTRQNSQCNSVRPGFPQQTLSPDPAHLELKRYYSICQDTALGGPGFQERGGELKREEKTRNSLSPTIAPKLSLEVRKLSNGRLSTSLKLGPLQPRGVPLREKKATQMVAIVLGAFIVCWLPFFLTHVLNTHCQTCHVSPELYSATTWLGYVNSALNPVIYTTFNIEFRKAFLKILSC
# Chain of Sodium-dependent dopamine transporter (P23977 whole entry): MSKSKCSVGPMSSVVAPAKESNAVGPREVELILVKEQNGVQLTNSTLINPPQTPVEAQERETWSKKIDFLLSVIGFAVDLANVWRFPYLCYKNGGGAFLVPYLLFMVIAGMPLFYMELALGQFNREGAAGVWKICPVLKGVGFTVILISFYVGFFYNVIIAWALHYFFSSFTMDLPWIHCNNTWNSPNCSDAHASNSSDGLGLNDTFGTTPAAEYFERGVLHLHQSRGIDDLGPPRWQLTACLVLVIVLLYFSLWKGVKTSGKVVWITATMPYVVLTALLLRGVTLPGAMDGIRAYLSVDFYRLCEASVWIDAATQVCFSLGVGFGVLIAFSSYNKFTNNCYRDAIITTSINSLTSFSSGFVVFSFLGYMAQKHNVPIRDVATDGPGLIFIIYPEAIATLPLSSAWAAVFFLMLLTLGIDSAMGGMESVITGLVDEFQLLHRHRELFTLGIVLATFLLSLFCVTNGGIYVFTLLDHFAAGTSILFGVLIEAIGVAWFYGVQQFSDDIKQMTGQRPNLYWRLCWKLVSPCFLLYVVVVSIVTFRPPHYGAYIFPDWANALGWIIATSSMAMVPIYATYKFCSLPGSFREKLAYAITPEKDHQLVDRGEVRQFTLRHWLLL
# Chain of D(2) dopamine receptor (P14416 whole entry): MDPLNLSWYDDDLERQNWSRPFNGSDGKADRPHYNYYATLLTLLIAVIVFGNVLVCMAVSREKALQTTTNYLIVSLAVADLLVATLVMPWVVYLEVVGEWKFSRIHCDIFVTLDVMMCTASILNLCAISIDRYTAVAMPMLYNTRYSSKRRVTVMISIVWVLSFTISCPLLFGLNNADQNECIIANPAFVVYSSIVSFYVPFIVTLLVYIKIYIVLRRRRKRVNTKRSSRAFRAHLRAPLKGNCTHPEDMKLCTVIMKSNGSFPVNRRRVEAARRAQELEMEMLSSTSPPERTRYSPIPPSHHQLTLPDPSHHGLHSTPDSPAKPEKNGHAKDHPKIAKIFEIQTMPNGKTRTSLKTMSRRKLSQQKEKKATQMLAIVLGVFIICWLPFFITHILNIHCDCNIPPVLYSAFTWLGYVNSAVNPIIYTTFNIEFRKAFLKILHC
# Chain of Sigma non-opioid intracellular receptor 1 (Q60492 whole entry): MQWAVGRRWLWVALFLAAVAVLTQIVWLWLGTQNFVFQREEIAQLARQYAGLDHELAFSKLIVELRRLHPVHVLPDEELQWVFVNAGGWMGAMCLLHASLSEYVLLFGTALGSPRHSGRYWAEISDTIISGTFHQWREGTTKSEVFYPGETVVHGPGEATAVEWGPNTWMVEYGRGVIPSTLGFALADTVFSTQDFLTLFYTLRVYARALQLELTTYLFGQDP
compound,measurement,setting,value
NC(=O)C[S+]([O-])C(c1ccccc1)c1ccccc1 (racemic) [MODAFINIL],Ki,D(4) dopamine receptor,> 100 µM
same,Ki,D(2) dopamine receptor,> 100 µM
same,Ki,D(3) dopamine receptor,39 µM
Fc1ccc(C(SCCNC2CCN(CCc3ccccc3)CC2)c2ccc(F)cc2)cc1,Ratio Ki,[1],1.83
same,Ki,[2],57.7 nM
same,Ratio Ki,Rattus norvegicus,4.57
O=C(c1ccc(F)cc1)N1CCC(NCC[S+]([O-])C(c2ccc(F)cc2)c2ccc(F)cc2)CC1 (configuration not stated),Ki,D(4) dopamine receptor,> 100 µM
same,Stabilty,[3],79%
same,Stabilty,[4],100%
same,Ratio Ki,[1],18.7
same,Ki,[2],1440 nM
same,Ki,[5],23000 nM
same,Activity,[6],< 3000 cm
same,Ratio Ki,Rattus norvegicus,60.1
same,Ki,D(2) dopamine receptor,156 µM
same,Ki,D(3) dopamine receptor,28.2 µM
O=C(c1ccccc1)N1CCC(NCCSC(c2ccc(F)cc2)c2ccc(F)cc2)CC1,Ki,D(4) dopamine receptor,4.11 µM
same,Stabilty,[3],7%
same,Stabilty,[4],100%
same,Ki,[7],4.51 nM
same,Ratio Ki,[1],0.45
same,Ki,[2],2.03 nM
same,Ki,[5],920 nM
same,Ratio Ki,Rattus norvegicus,62.8
same,Ki,D(2) dopamine receptor,2.9 µM
same,Ki,D(3) dopamine receptor,2.51 µM
same,Ki,[8],0.283 µM
Fc1ccc(C(SCCNC2CCN(Cc3cc4ccccc4[nH]3)CC2)c2ccc(F)cc2)cc1,Ki,[2],205 nM
Fc1ccc(C(SCCN2CCC(NCc3ccccc3)CC2)c2ccc(F)cc2)cc1,Ratio Ki,[1],0.56
same,Ki,[2],60.9 nM
same,Ratio Ki,Rattus norvegicus,3.06
CC(O)CN1CCN(CCSC(c2ccc(F)cc2)c2ccc(F)cc2)CC1 (configuration not stated),Ki,[7],37.8 nM
same,Ki,[2],2.24 nM
same,Ki,[8],6.8 µM
Fc1ccc(C(SCCNC2CCN(Cc3ccccc3)CC2)c2ccc(F)cc2)cc1,Ratio Ki,[1],0.12
same,Ki,[2],3.81 nM
same,Ratio Ki,Rattus norvegicus,12.4
O=C(c1ccc(F)cc1F)N1CCC(NCC[S+]([O-])C(c2ccc(F)cc2)c2ccc(F)cc2)CC1 (configuration not stated),Ki,[7],564 nM
same,Ratio Ki,[1],0.3
same,Ki,[2],171 nM
same,Ratio Ki,Rattus norvegicus,8.17
same,Ki,[8],4.61 µM
Fc1ccc(C(SCCNC2CCN(Cc3cc4ccccc4o3)CC2)c2ccc(F)cc2)cc1,Ki,[7],120 nM
same,Ratio Ki,[1],1.71
same,Ki,[2],205 nM
same,Ratio Ki,Rattus norvegicus,5.79
same,Ki,[8],0.695 µM
NC(=O)C[S+]([O-])C(c1ccc(F)cc1)c1ccc(F)cc1 (racemic),Ki,[7],4090 nM
same,Ratio Ki,[1],> 24
same,Ki,[2],> 100000 nM
same,Ratio Ki,Rattus norvegicus,11.9
same,Ki,[8],48.7 µM
CC(C)N(CCSC(c1ccc(F)cc1)c1ccc(F)cc1)C1CCN(C(=O)c2ccccc2F)CC1,Ki,[7],1530 nM
same,Ratio Ki,[1],0.08
same,Ki,[2],126 nM
same,Ratio Ki,Rattus norvegicus,10.7
same,Ki,[8],16.3 µM
CC(C)(C)C(=O)N1CCC(NCCSC(c2ccc(F)cc2)c2ccc(F)cc2)CC1,Ki,D(4) dopamine receptor,11.9 µM
same,Ki,[2],163 nM
same,Ki,D(2) dopamine receptor,6.07 µM
same,Ki,D(3) dopamine receptor,3.42 µM
O=C(c1ccc(F)cc1)N1CCC(NCCSC(c2ccc(F)cc2)c2ccc(F)cc2)CC1,Ki,D(4) dopamine receptor,9.02 µM
same,Stabilty,[3],24%
same,Stabilty,[4],100%
same,Ki,[7],7.04 nM
same,Ratio Ki,[1],4.59
same,Ki,[2],32.1 nM
same,Ki,[5],258 nM
same,Ratio Ki,Rattus norvegicus,69.5
same,Ki,D(2) dopamine receptor,8.83 µM
same,Ki,D(3) dopamine receptor,5.23 µM
CC(C)(C)CN1CCC(NCC[S+]([O-])C(c2ccc(F)cc2)c2ccc(F)cc2)CC1 (configuration not stated),Ratio Ki,[1],1.26
same,Ki,[2],542 nM
same,Ratio Ki,Rattus norvegicus,16.2
Fc1ccc(C(SCCN2CCC(NCc3ccc(C(F)(F)F)cc3)CC2)c2ccc(F)cc2)cc1,Ki,[2],162 nM
Fc1ccc(C(SCCNC2CCN(CC3CC3)CC2)c2ccc(F)cc2)cc1,Ratio Ki,[1],0.66
same,Ki,[2],269 nM
same,Ratio Ki,Rattus norvegicus,3.93
Fc1ccc(C(SCCNC2CCN(Cc3ccc(Cl)cc3)CC2)c2ccc(F)cc2)cc1,Ratio Ki,[1],1.15
same,Ki,[2],45.5 nM
same,Ratio Ki,Rattus norvegicus,9.04
O=C(C1CC1)N1CCC(NCCSC(c2ccc(F)cc2)c2ccc(F)cc2)CC1,Ratio Ki,[1],0.26
same,Ki,[2],46.4 nM
same,Ratio Ki,Rattus norvegicus,5.67
Fc1ccc(CN2CCC(NCCSC(c3ccc(F)cc3)c3ccc(F)cc3)CC2)cc1,Ki,D(4) dopamine receptor,0.98 µM
same,Stabilty,[3],70%
same,Stabilty,[4],100%
same,Ratio Ki,[1],0.52
same,Ki,[2],13.3 nM
same,Ratio Ki,Rattus norvegicus,10.9
same,Ki,D(2) dopamine receptor,2.92 µM
same,Ki,D(3) dopamine receptor,0.911 µM
CN(CCSC(c1ccc(F)cc1)c1ccc(F)cc1)C1CCN(C(=O)c2ccc(F)cc2)CC1,Ki,[7],190 nM
same,Ratio Ki,[1],0.04
same,Ki,[2],7.11 nM
same,Ratio Ki,Rattus norvegicus,12.8
same,Ki,[8],2.44 µM
